Source: ChEMBL document CHEMBL3804800, “(E)-3-Heteroarylidenechroman-4-ones as potent and selective monoamine oxidase-B inhibitors” (Eur J Med Chem, 2016)

Columns and labels:
[1] = target: T1, Amine oxidase [flavin-containing] A (Homo sapiens, UniProt P21397); experiment: Inhibition of human recombinant microsomal MAO-A expressed in baculovirus infected BTI-TN-5B1-4 cells using p-tyramine as substrate assessed as reduction in H2O2 production at 100 uM preincubated for 15 mins followed by substrate addition measured for 15 mins Amplex red dye based fluorimetric method relative to control; details: for inhibition (INH): human, bti-tn-5b1-4, 0.25 h, 100 µM; for inhibition at 100 µM: BTI-TN-5B1-4, human, 0.25 h
T1 sequence (P21397 whole entry): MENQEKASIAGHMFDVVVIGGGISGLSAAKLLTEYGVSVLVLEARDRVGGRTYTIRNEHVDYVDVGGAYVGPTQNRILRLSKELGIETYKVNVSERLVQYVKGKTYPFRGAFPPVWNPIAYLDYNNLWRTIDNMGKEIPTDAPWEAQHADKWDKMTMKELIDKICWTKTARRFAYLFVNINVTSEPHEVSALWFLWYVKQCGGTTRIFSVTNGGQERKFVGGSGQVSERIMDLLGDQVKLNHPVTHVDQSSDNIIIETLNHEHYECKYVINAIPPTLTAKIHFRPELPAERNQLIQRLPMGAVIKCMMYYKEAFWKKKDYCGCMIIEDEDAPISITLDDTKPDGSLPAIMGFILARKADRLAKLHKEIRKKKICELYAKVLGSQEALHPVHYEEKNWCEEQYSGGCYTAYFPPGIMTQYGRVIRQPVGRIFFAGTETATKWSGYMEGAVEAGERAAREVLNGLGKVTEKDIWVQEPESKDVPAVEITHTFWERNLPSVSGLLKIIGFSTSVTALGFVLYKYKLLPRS
Outline: (§1)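 Microsomal hMAO-A or hMAO-B from baculovirus-infected BTI-TN-5B1-4 insect cells. Activity read as H2O2 formed from p-tyramine, detected by Amplex Red resorufin fluorescence. Test compounds were checked for direct reaction with Amplex Red. Highest concentration tested was 100 μM for some compounds and 1 mM for others. Mean ± S.E.M. from five experiments.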

[2] = Selectivity index, ratio of IC50 for human recombinant microsomal MAO-A expressed in baculovirus infected BTI-TN-5B1-4 cells to IC50 for human recombinant microsomal MAO-B expressed in baculovirus infected BTI-TN-5B1-4 cells
[3] = target: T2, Amine oxidase [flavin-containing] B (Homo sapiens, UniProt P27338); experiment: biochemical; assay type: cell-based, BTI-TN-5B1-4
T2 sequence (P27338 whole entry): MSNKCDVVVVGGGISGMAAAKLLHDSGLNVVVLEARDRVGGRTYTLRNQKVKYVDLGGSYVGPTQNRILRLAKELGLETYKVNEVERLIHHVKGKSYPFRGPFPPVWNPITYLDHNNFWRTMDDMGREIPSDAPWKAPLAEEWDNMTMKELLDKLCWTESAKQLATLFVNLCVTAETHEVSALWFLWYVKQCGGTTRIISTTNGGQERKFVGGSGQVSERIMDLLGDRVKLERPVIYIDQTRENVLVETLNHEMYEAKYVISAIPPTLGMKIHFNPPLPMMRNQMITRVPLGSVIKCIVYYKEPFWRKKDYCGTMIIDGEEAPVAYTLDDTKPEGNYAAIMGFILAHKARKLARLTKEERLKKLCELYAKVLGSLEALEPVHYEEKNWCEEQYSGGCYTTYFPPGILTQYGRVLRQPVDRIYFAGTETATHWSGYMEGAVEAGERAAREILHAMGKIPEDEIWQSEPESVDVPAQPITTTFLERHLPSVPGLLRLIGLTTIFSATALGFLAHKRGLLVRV

[4] = target: T2, Amine oxidase [flavin-containing] B; experiment: Reversible inhibition of human recombinant microsomal MAO-B expressed in baculovirus infected BTI-TN-5B1-4 cells at 10 times IC50 using p-tyramine as substrate assessed as reduction in H2O2 production preincubated for 30 mins followed by substrate addition for 15 mins followed by compound dilution by Amplex red dye based fluorimetric method; details: bti-tn-5b1-4, 0.25 h
Outline: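 Dilution method. […] The mixture was then diluted 100-fold into buffer containing Amplex Red, horseradish peroxidase and p-tyramine, and the reaction was monitored for 15 min. Slope was compared with a control preincubated and diluted without inhibitor.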

[5] = target: T2, Amine oxidase [flavin-containing] B; experiment: Inhibition of human recombinant microsomal MAO-B expressed in baculovirus infected BTI-TN-5B1-4 cells using p-tyramine as substrate assessed as reduction in H2O2 production at 1 mM preincubated for 15 mins followed by substrate addition measured for 15 mins Amplex red dye based fluorimetric method; details: bti-tn-5b1-4, 0.25 h, 1000 µM; outline: as §1

| SMILES | inhibition (INH) [1] | Ratio IC50 [2] | IC50 [3] | inhibition at 100 µM [1] | inhibition (INH) [4] | inhibition (INH) [5] |
| --- | --- | --- | --- | --- | --- | --- |
| O=C1/C(=C/c2ccncc2)COc2ccccc21 | Not Active | > 8 | 12.4 µM | – | – | – |
| O=C1/C(=C/c2cccs2)COc2ccccc21 | – | 88 | 1.13 µM | 40% | – | – |
| Nc1ncc(/C=C2\COc3ccccc3C2=O)cn1 | Not Active | > 5.5 | 18.3 µM | – | – | – |
| CN(C)c1ccc(/C=C2\COc3cc(Cl)cc(Cl)c3C2=O)cn1 | – | 9.5 | 10.5 µM | 40% | – | – |
| CN(C)c1ncc(/C=C2\COc3ccccc3C2=O)cn1 | Not Active | > 415 | 0.241 µM | – | – | – |
| O=C1/C(=C/c2c[nH]cn2)COc2ccccc21 | – | 5 | 20.2 µM | 40% | – | – |
| O=C1/C(=C/c2c[nH]cn2)COc2cc(Cl)cc(Cl)c21 | – | 9.8 | 10.2 µM | 40% | – | – |
| COc1ccc2c(c1)OC/C(=C\c1c[nH]cn1)C2=O | – | 9.4 | 10.6 µM | 40% | – | – |
| CN(C)c1ccc(/C=C2\COc3ccccc3C2=O)cn1 | Not Active | > 469 | 0.213 µM | – | – | – |
| O=C1Nc2ccccc2C1=O [ISATIN] | Not Active | – | – | – | – | – |
| O=C1/C(=C/c2ccco2)COc2ccccc21 | – | 27 | 3.77 µM | 40% | – | – |
| CN(C)c1ncc(/C=C2\COc3cc(Cl)cc(Cl)c3C2=O)cn1 | Not Active | > 9450 | 0.0106 µM | – | Active | – |
| O=C1/C(=C/c2c[nH]c3ccccc23)COc2ccccc21 | – | 551 | 0.181 µM | 40% | – | – |
| O=C1/C(=C/c2ccccn2)COc2ccccc21 | Not Active | > 34 | 2.94 µM | – | – | – |
| O=C1/C(=C/c2ccsc2)COc2ccccc21 | – | 58 | 1.73 µM | 40% | – | – |
| O=C1/C(=C/c2cccnc2)COc2ccccc21 | Not Active | > 12 | 8.23 µM | – | – | – |
| Nc1ccc(/C=C2\COc3ccccc3C2=O)cn1 | Not Active | > 42 | 2.39 µM | – | – | – |
| COc1ccc2c(c1)OC/C(=C\c1cnc(N(C)C)nc1)C2=O | Not Active | > 9.6 | 10.4 µM | – | – | – |
| O=C(NCCN1CCOCC1)c1ccc(Cl)cc1 [MOCLOBEMIDE] | – | – | – | – | – | Not Active |
| O=C1/C(=C/c2ccc[nH]2)COc2ccccc21 | – | 7.3 | 13.8 µM | 40% | – | – |
